Key:
Assay type in all cases: functional, cell-based
HL-60 = test: Cytotoxicity against human HL60 cells after 2 days by MTT assay; conditions: HL-60, 48 h
Method in brief: (§1)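 Leukemia lines (HL-60, THP-1, U-937, Jurkat) grown in RPMI-1640, A-549 in DMEM, both with 10% heat-inactivated FCS at 37 °C, 5% CO2. Cells seeded at 2 × 10⁴/well, dosed after 24 h and read 2 days later. MTT (5 mg/mL stock) added for 4 h at 37 °C, formazan dissolved in DMSO, read at 570 nm. Five replicates; IC50 from linear regression.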

Jurkat = test: Cytotoxicity against human Jurkat cells after 2 days by MTT assay; conditions: 48 h; method in brief: as §1
U-937 = test: Cytotoxicity against human U937 cells after 2 days by MTT assay; conditions: U-937, 48 h; method in brief: as §1
THP-1 = test: Cytotoxicity against human THP1 cells after 2 days by MTT assay; conditions: THP-1, 48 h; method in brief: as §1
A549 = test: Cytotoxicity against human A549 cells after 2 days by MTT assay; conditions: A549, 48 h; method in brief: as §1

Question: Which results are given for `O=C1c2ccc(-c3nc4ccccc4s3)cc2N=C[C@@H]2CCCN12`?
Answer: IC50 (HL-60): 7.27 µM; IC50 (Jurkat): 9.43 µM; IC50 (U-937): 5.41 µM; IC50 (THP-1): 3.09 µM

Question: Which IC50 (HL-60) does the source give for `COc1ccc2nc(-c3ccc(N=C(NC4CCCCC4)NC4CCCCC4)cc3)sc2c1` here?
Answer: 7.15 µM

Question: What about the IC50 (Jurkat) of the same compound?
Answer: 2.23 µM

Question: What about the IC50 (A549) of the same compound?
Answer: 3.23 µM

Question: And the IC50 (THP-1)?
Answer: 3.1 µM

Question: For `COc1ccc2nc(-c3ccc(C)c(N)c3)sc2c1`, which IC50 (HL-60) is on record?
Answer: > 50 µM

Question: What about the IC50 (Jurkat) of the same compound?
Answer: > 50 µM

Question: And the IC50 (U-937)?
Answer: > 50 µM

Question: And the IC50 (A549)?
Answer: > 50 µM

Question: What about the IC50 (THP-1) of the same compound?
Answer: > 50 µM

Question: What does the source list for `O=C1c2ccc(-c3nc4ccc(F)cc4s3)cc2N=C[C@@H]2CCCN12`?
Answer: IC50 (HL-60): 4.13 µM; IC50 (Jurkat): 6.58 µM; IC50 (U-937): 3.44 µM; IC50 (THP-1): 0.49 µM

Question: How did the IC50 (HL-60) turn out when `COc1cc2nc(-c3cccc(N)c3C)sc2c(OC)c1OC` was run?
Answer: 5.63 µM

Question: And the IC50 (Jurkat)?
Answer: 9.75 µM

Question: What about the IC50 (A549) of the same compound?
Answer: 4.56 µM

Question: What about the IC50 (THP-1) of the same compound?
Answer: 3.56 µM

Question: What does the source list for `CC1(C)O[C@H]2O[C@H]([C@H]3COC(C)(C)O3)[C@H](OCc3ccc(-c4nc5ccc(F)cc5s4)cc3)[C@H]2O1`?
Answer: IC50 (HL-60): > 50 µM; IC50 (Jurkat): > 50 µM; IC50 (U-937): > 50 µM; IC50 (A549): > 50 µM; IC50 (THP-1): > 50 µM

Question: What does the source list for `COc1ccc2nc(-c3ccc(N)cc3)sc2c1`?
Answer: IC50 (HL-60): > 50 µM; IC50 (Jurkat): > 50 µM; IC50 (U-937): > 50 µM; IC50 (A549): > 50 µM; IC50 (THP-1): > 50 µM

Question: What does the source list for `Cc1ccc(-c2nc3ccc(F)cc3s2)cc1N`?
Answer: IC50 (HL-60): > 50 µM; IC50 (Jurkat): > 50 µM; IC50 (U-937): > 50 µM; IC50 (A549): > 50 µM; IC50 (THP-1): > 50 µM

Question: Which results are given for `COc1cc([C@@H]2c3cc4c(cc3[C@@H](O[C@@H]3O[C@@H]5CO[C@@H](C)O[C@H]5[C@H](O)[C@H]3O)[C@H]3COC(=O)[C@H]23)OCO4)cc(OC)c1O` [ETOPOSIDE]?
Answer: IC50 (Jurkat): 5.35 µM; IC50 (U-937): 17.9 µM

Question: What does the source list for `CC[C@@]1(O)C(=O)OCc2c1cc1n(c2=O)Cc2cc3ccccc3nc2-1` [CAMPTOTHECIN]?
Answer: IC50 (HL-60): 0.6 µM; IC50 (Jurkat): 0.026 µM; IC50 (U-937): 1.98 µM; IC50 (A549): 0.008 µM; IC50 (THP-1): 0.071 µM

Question: Which results are given for `COc1ccc2nc(-c3ccc(NC(=O)NCc4ccccc4)cc3)sc2c1`?
Answer: IC50 (HL-60): > 50 µM; IC50 (Jurkat): > 50 µM; IC50 (U-937): > 50 µM; IC50 (A549): > 50 µM; IC50 (THP-1): > 50 µM

Question: How did the IC50 (HL-60) turn out when `Cc1ccc(-c2nc3ccccc3s2)cc1N` was run?
Answer: > 50 µM

Question: What about the IC50 (Jurkat) of the same compound?
Answer: > 50 µM

Question: And the IC50 (U-937)?
Answer: > 50 µM

Question: What about the IC50 (A549) of the same compound?
Answer: > 50 µM

Question: What about the IC50 (THP-1) of the same compound?
Answer: > 50 µM

Question: How did the IC50 (HL-60) turn out when `COc1ccc2nc(-c3ccc4c(c3)N=C[C@@H]3CCCN3C4=O)sc2c1` was run?
Answer: 6.39 µM

Question: And the IC50 (Jurkat)?
Answer: 11.3 µM

Question: What about the IC50 (U-937) of the same compound?
Answer: 6.03 µM

Question: What about the IC50 (THP-1) of the same compound?
Answer: 2.14 µM

Question: With `COc1ccc2nc(-c3ccc(NC(=O)C4CC4)cc3)sc2c1` as the compound, how does the IC50 (HL-60) read?
Answer: > 50 µM

Question: And the IC50 (Jurkat)?
Answer: > 50 µM

Question: What about the IC50 (U-937) of the same compound?
Answer: > 50 µM

Question: And the IC50 (A549)?
Answer: > 50 µM

Question: And the IC50 (THP-1)?
Answer: > 50 µM

Question: Which results are given for `CC1(C)O[C@H]2O[C@H]([C@H](O)CO)[C@H](OCc3ccc(-c4nc5ccc(F)cc5s4)cc3)[C@H]2O1`?
Answer: IC50 (HL-60): 22.3 µM; IC50 (Jurkat): 3.2 µM; IC50 (A549): 5.01 µM; IC50 (THP-1): 3 µM
